# Assay outcomes deposited in PubChem BioAssay by several laboratories.
# Shown are actives, neighbours in structure and some others; about 1.8% of the full set was active somewhere.
# HNF4A DNA FP: change in binding of human HNF4A to DNA, primary screen, biochemical, fluorescence polarization, FITC-DNA | Hepatocyte nuclear factor 4-alpha (Homo sapiens), P41235 | 1 h | activity change, % at 10 µM | hit rate 0.3% among 360,000 | AID 1224865, 2016; in the data active means activity change above about 30%, passing the limit was not always enough
# SUMO HTRF inh: inhibitors of in vitro SUMOylation cascade, primary screen, biochemical, HTRF, uHTS; SUMO-conjugating enzyme UBC9 (Homo sapiens), P63279; HTRF SUMOylation assay, SAE1/SAE2 + UBC9; inhibition, % at 35 µM; hit rate 0.36% among 290,000; in the data active means inhibition above about 50%, passing the limit was not always enough
# Target sequence (P63279 whole entry, looked up): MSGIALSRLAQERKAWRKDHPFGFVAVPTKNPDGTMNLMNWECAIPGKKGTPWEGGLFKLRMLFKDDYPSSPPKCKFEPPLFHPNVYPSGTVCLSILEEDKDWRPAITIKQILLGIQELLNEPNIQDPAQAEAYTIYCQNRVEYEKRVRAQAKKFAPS
# SENP1 inh: human SENP1 catalytic domain inhibitors, primary screen, biochemical, FRET, uHTS; AID 624204, 2012; inhibition, % at 10 µM; hit rate 0.21% among 360,000; recombinant SENP1 catalytic domain, CyPet-SUMO1-YPet FRET cleavage;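 active means inhibition at least 30% at 10 µM, raw YFP signal under a set limit, fluorescence ratio 0.5 to 1.5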;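 further: 0% = enzyme with DMSO and 100% = no enzyme wells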
#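 Assay system: hSENP1 catalytic domain, recombinant. Amount: SENP1 enzyme, 20 pM final. Schedule: 50 min reaction, RT, dark. Technique: FRET, CFP and YFP emission. Control set: no-enzyme wells low, DMSO-plus-enzyme wells high control.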
# TPT1 inh: Candida albicans TPT1 enzyme inhibitors, primary screen, biochemical, fluorescence polarization | recombinant caTPT1, FP RNA substrate dephosphorylation | inhibition, % at 5 µM | AID 1962, 2009 | hit rate 0.81% among 300,000 | tRNA 2'-phosphotransferase TPT1 (Candida albicans SC5314);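 active means inhibition above the mean of all tested compounds plus 3 SD, set per screening campaign, cut at about 24% in these data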;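 further: plate controls were DMSO alone for no effect and ferristatin control at 100 nM for full effect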
# Rpn11 inh: Rpn11 (PSMD14) deubiquitinase inhibitors, primary screen, biochemical, fluorescence polarization, uHTS. calls only at 20 µM. AID 588493, 2011. 26S proteasome non-ATPase regulatory subunit 14 (Homo sapiens), O00487. human 26S proteasome, Ub4-pepOG fluorescence polarization; 20S core pre-blocked with epoxomicin. hit rate 0.59% among 360,000;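 active means inhibition at 20 µM, scaled to each plate's controls, above about 33%, limit read from the data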
# Target sequence (O00487 whole entry, looked up): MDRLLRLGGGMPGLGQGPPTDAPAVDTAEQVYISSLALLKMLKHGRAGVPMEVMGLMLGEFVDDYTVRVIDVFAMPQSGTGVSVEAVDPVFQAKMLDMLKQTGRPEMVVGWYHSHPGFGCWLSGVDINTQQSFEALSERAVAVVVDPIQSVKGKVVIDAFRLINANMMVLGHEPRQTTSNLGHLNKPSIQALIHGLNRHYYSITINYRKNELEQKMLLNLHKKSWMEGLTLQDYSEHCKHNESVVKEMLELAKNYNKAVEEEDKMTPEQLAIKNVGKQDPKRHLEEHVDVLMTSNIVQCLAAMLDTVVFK
# CSN inh: inhibitors of CSN-mediated cullin deneddylation, primary screen, biochemical, fluorescence polarization, uHTS; COP9 signalosome complex subunit 5 (Homo sapiens), Q92905; Purified CSN, SCF-Nedd8-OG deneddylation; inhibition, % at 12.5 µM; hit rate 0.38% among 360,000;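 active means pattern-corrected inhibition above about 35%, with an unprinted fluorescence ratio check between 0.5 and 1.5, limit read from the data, passing the limit was not always enough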;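 further: 0% = enzyme with substrate and 100% = substrate without enzyme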
#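 Schedule: reaction 90 min, room temperature / Assay system: HEK293T-derived human Csn5 enzyme / Input: Csn5 at 0.24 nM final / Measure: inhibition of Csn5 cleavage, % / Control set: substrate-only high control, full reaction low control / Technique: fluorescence polarization of the substrate / Buffer or medium: Tris/NaCl/DTT buffer, pH 7.5 / Reagent: SCFSkp2-Nedd8OG substrate at 10 nM final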
# TPT1 inh confirm: Candida albicans TPT1 inhibitors, confirmation, biochemical, fluorescence polarization, triplicate. recombinant caTPT1, RNase T1 coupled. inhibition, % at 5 µM. hit rate 74% among 2,400. shares compounds with TPT1 inh;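 active means inhibition above the primary screen limit, the mean inhibition of all tested compounds plus 3 SD, cut at about 25% in these data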
# RNase T1 counter: RNase T1 inhibitors, counter-screen for TPT1 inhibitor project, biochemical, fluorescence polarization | AID 2153, 2009 | shares compounds with TPT1 inh | RNase T1 cleavage, 1536-well | inhibition, % at 5 µM | hit rate 83% among 2,400;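 active means inhibition above the solvent-only control well mean plus 3 SD, limit set per screening run, cut at about 23% in these data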;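 further: plate controls were DMSO wells with enzyme for no effect and wells without RNase T1 for full effect; inhibitors block cleavage so intact labeled substrate keeps polarization high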
# Rpn11 inh conf: Rpn11 (PSMD14) deubiquitinase inhibitors, confirmation, biochemical, fluorescence polarization, single concentration | shares compounds with Rpn11 inh | purified human 26S proteasome, Ub4-pepOG fluorescence polarization; proteasome pretreated with epoxomicin | inhibition, % at 20 µM | hit rate 29% among 1,900 | AID 602318, 2012
# MMP-2 counter: MMP-2 enzyme inhibition, confirmation, counter-screen for RPN11 inhibitor project, biochemical, fluorescence, single concentration | recombinant MMP-2, FRET peptide cleavage fluorescence | inhibition, % at 20 µM | shares compounds with Rpn11 inh | hit rate 4% among 1,900 | AID 602330, 2012;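 further: human MMP-2 activated beforehand with APMA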
# Thrombin FP: bovine thrombin protease inhibition, confirmation, counter-screen for Rpn11 inhibitor project, biochemical, fluorescence polarization, single concentration. bovine thrombin cleavage of Ub4-pepOG. inhibition, % at 20 µM. shares compounds with Rpn11 inh. AID 602333, 2012. hit rate 13% among 1,900;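 active means mean inhibition at least 40% at 20 µM, or signal 3 deviations below plate average, so some actives read negative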;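 further: plate controls were thrombin with DMSO for no effect and buffer wells lacking thrombin for full effect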
# Starred values were filed as active, the others as inactive; i = inactive; / = not tested or not shown; + = active, no number. Unless noted, no stated cut-off is given here; in the data, active means inhibition above about 40%; inactive means the rest.
SMILES,HNF4A DNA FP,SUMO HTRF inh,SENP1 inh,TPT1 inh,Rpn11 inh,CSN inh,TPT1 inh confirm,RNase T1 counter,Rpn11 inh conf,MMP-2 counter,Thrombin FP
O=c1ccc(NS(=O)(=O)c2ccccc2)cn1Cc1ccc(Cl)c(Cl)c1,14.3,8.9,-38.7,2.5,+,6.8,/,/,20.0,28.1,3.2
COCCN(C(=O)c1cc(-c2ccc(F)cc2)nc2ccccc12)c1c(N)n(CC(C)C)c(=O)[nH]c1=O,-0.2,/,-2.7,/,i,1.0,/,/,/,/,/
O=C(NCc1ccccc1)C1C(c2ccc3c(c2)OCO3)=Nc2ccccc2N1C(=O)c1cccc(C(F)(F)F)c1 (stereo not given),-2.8,/,-0.5,/,/,2.8,/,/,/,/,/
N#Cc1c(-c2c(Cl)cccc2Cl)noc1/C=C/Nc1ccc(C(=O)O)cc1,2.0,26.9,-55.0,3.0,i,-0.6,/,/,/,/,/
CCOC(=O)Cn1c(=NC(=O)c2ccc([N+](=O)[O-])s2)sc2ccccc21,26.4,4.5,-28.5,1.9,+,-2.9,/,/,-4.8,-39.3,-75.2
CN1/C(=C/C=C(/C#N)C(N)=O)C(C)(C)c2ccccc21,36.4*,23.7,-20.1,86.9*,+,18.2,68.1*,82.2*,34.9,-34.5,26.8
O=C(NCCc1cccc(Cl)c1)c1ccc2c(c1)OCO2,1.4,1.5,1.9,-3.2,i,5.4,/,/,/,/,/
CC(C)OP(=O)(OC(C)C)C(Nc1ccccc1)c1cccc2c1OCO2 (stereo not given),0.1,18.1,0.1,2.2,i,-2.6,/,/,/,/,/
COC(=O)c1sc2nc(CSc3ccc(Br)cc3)[nH]c(=O)c2c1C,11.6,12.0,2.1,35.5*,+,4.5,26.4*,36.3*,50.3*,-20.1,-1.9
CN(C(=O)COc1ccccc1C(=O)NCc1ccccc1)C1CCS(=O)(=O)C1 (stereo not given),-4.0,/,0.8,/,i,-2.0,/,/,/,/,/
CC(C)(Oc1ccc(Cl)cc1)C(=O)NCc1n[nH]c(=O)c2ccccc12,-1.1,/,1.0,1.8,i,-1.2,/,/,/,/,/
O=[N+]([O-])c1ccc(N/N=C/c2cccc(O)c2)cc1,14.4,10.2,-18.2,45.4*,+,11.9,54.6*,66.4*,18.8,25.1,11.0
Cc1ccc(C)c(N2CCN(C(=O)c3ccc4nc(-c5ccco5)c(-c5ccco5)nc4c3)CC2)c1,-22.4,-3.2,-17.5,-1.4,i,41.0,/,/,/,/,/
COc1cc(-c2noc(CCC(=O)Nc3cccnc3)n2)cc(OC)c1OC,7.4,-14.8,0.2,3.1,+,-1.4,/,/,-7.5,-6.2,-8.0
